≈ marks a conversion by molar mass, not a printed value. Calls of active or inactive are those of the source.
Key:
[1] = tested on: Human immunodeficiency virus 1; test: Antiviral activity against HIV1 3B infected in human H9 T cells after 4 days by ELISA; type: functional, organism-based; settings: for EC50: Human immunodeficiency virus 1, 3B, H9, 96 h
How it was run: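 H9 T cells kept in RPMI 1640 with 10% fetal calf serum at 37 °C, 5% CO2, used in log phase. Infected with HIV-1 IIIB (MOI 0.1-0.01 IU/cell) for 1 h, washed, and seeded at 4 × 10^5 cells/mL with compound diluted in medium. After 4 days at 37 °C, p24 in medium was read by sandwich ELISA (cutoff 12.5 pg/mL) against a p24 standard curve. EC50 was derived.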

H9 = test: Cytotoxicity against human H9 cells; type: cell-based
How it was run: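 Uninfected H9 T cells (log phase, RPMI 1640 + 10% FCS) were seeded at 4 × 10^5 cells/mL with compound diluted in medium and kept 4 days at 37 °C, 5% CO2. Cell density was counted by Coulter counter and IC50 was derived.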

[2] = Therapeutic index, ratio of IC50 for human H9 cells to EC50 for HIV1 3B; type: cell-based; settings: H9 cells infected with HIV-1 3B, read-out: TI

| SMILES | Activity [1] | IC50 (H9) [µg/mL] | EC50 [1] [µg/mL] | selectivity ratio [2] |
| --- | --- | --- | --- | --- |
| CC1=CC[C@@H]([C@@H](C)[C@H]2CC[C@@]3(C)[C@@H]4C[C@@H](O)[C@H]5C(C)(C)OC(=O)C=C[C@@]56C[C@@]46CC[C@]23C)OC1=O [KADSULACTONE A] | inactive | 8.6 (≈ 17.8 µM) |  |  |
| CC1=CC[C@@H]([C@@H](C)[C@H]2CC[C@@]3(C)C4=C(C=C5C=CC(=O)OC(C)(C)[C@@H]5[C@H](O)C4)CC[C@]23C)OC1=O [LANCILACTONE A] | inactive | 14.3 (≈ 29.8 µM) |  |  |
| CC1=CC[C@@H]([C@@H](C)[C@H]2CC[C@@]3(C)C4=C(C=C5C=CC(=O)OC(C)(C)[C@@H]5C=C4)CC[C@]23C)OC1=O [LANCILACTONE B] | inactive | 7.1 (≈ 15.3 µM) |  |  |
| CC1=CC[C@@H]([C@@H](C)[C@H]2CC[C@@]3(C)C4=C(C=C(CCC(=O)O)C(=C(C)C)C=C4)CC[C@]23C)OC1=O [LANCILACTONE C] |  | > 100 | 1.4 (≈ 3.01 µM) | > 71.4 |
| Cc1cn([C@H]2C[C@H](N=[N+]=[N-])[C@@H](CO)O2)c(=O)[nH]c1=O [ZIDOVUDINE] |  |  | 0.045 (≈ 0.168 µM) |  |
